Source: PubChem (Broad Institute)
Most compounds without a hit are left out; they make up all but 5.9% or so of the library.
IDH1 mut inh = IDH1 R132H (human) inhibition. 0.18% of 70,000 active. inhibition, % at 10 µM. IDH1 R132H reductase, diaphorase/resazurin fluorescence, 60 min; in the data active = inhibition above about 34%; inconclusive = no clear call, values can overlap the other calls; inactive = below about 11%
T cruzi growth-1 = T. cruzi proliferation inhibition; T. cruzi beta-gal in NIH3T3, GalScreen luminescence, 90 h; inhibition, % at 8.34 µM; 5.9% of 77,000 active;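 active = mean inhibition above about 93%, with at least 55% of replicates each passing it, limit read from the data, passing the limit was not always enough; inconclusive = only one of those two conditions holds; inactive = neither condition holds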
KDM4C inh = inhibitors of human demethylase GASC-1 KDM4C. Q9H3R0. GST-KDM4C 2-372, H3K9me3 peptide, LANCE TR-FRET. inhibition, % at 12.5 µM. 0.15% of 96,000 active. AID 720574;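 active = mean replicate inhibition above about 25%, with at least 55% of replicates also reaching it, limit read from the data, passing the limit was not always enough; inconclusive = only one of those two conditions met; inactive = neither condition met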
Target sequence (Q9H3R0 2-372 limits assumed): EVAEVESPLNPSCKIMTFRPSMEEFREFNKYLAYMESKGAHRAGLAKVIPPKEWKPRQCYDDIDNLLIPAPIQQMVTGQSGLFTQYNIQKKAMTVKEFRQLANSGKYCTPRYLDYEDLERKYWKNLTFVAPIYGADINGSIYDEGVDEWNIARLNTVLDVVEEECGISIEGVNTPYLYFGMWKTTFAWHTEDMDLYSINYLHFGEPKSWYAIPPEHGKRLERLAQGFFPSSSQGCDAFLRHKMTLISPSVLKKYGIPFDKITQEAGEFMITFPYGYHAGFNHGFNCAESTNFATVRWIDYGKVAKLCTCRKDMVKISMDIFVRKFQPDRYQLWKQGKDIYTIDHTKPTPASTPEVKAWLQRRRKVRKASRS
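Material: N-terminal GST-fused human GASC-1 (KDM4C) fragment, residues 2-372. Input: 10 nM enzyme. Incubation: enzyme reaction 30 min, then detection 60 min, both room temperature. Doses: one test concentration per compound. Read-out basis: inhibition from TR-FRET ratio decrease. Detection: LANCE TR-FRET, excitation 340 nm, emissions 618 and 671 nm.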
Pf Dd2 inh = inhibitors of Plasmodium falciparum Dd2 growth; 2.3% of 94,000 active; AID 1159554; activity change, % at 10 µM; P. falciparum Dd2 growth, SYBR Green, 72 h; stronger effect = lower value; in the data active = activity change below about -80%; inconclusive = no clear call, values can overlap the other calls
T cruzi growth-2 = blocks T. cruzi growth in NIH3T3 host cells | T. cruzi beta-gal in NIH3T3, GalScreen luminescence, 90 h | shares compounds with T cruzi growth-1 | 72% of 5,600 active | inhibition, % at 8.35 µM | AID 651739;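 active = mean replicate inhibition above about 95% and at least 55% of replicates individually reaching it, limit read from the data; inconclusive = only one of the two criteria is met; inactive = neither criterion is met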
T cruzi growth-3 = inhibitors of T. cruzi proliferation | 21% of 5,600 active | shares compounds with T cruzi growth-1 | T. cruzi beta-gal in NIH3T3, GalScreen luminescence, 90 h | inhibition, % at 2.09 µM;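 active = mean inhibition above about 95%, with at least 55% of replicates also reaching it, limit read from the data; inconclusive = meets just one of the two conditions; inactive = meets neither condition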
NIH3T3 tox = cytotoxicity in mouse NIH/3T3 fibroblasts; 14% of 5,600 active; shares compounds with T cruzi growth-1; AID 651742; cytotoxicity (signal decrease), % at 8.35 µM; NIH/3T3 viability, CellTiter-Glo ATP luminescence, 90 h;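 active = mean signal decrease across replicates above about 35% based on untreated-well scatter, with enough replicates individually passing, limit read from the data; inconclusive = no rule stated though some were filed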
3T3 cytotox 2 = cytotoxicity in mouse NIH/3T3 fibroblasts; shares compounds with T cruzi growth-1; NIH/3T3 viability, CellTiter-Glo ATP luminescence, 90 h; AID 651744; inhibition, % at 24.9 µM; 56% of 5,600 active;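 active = mean loss of cell viability signal at or above a set limit, and enough replicates individually reaching it; inconclusive = meets only the mean limit or only the replicate share; inactive = meets neither condition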
Numbers stand for hits; – = inactive; ? = inconclusive; · = no result shown; ! = repeats disagree.

SMILES | IDH1 mut inh | T cruzi growth-1 | KDM4C inh | Pf Dd2 inh | T cruzi growth-2 | T cruzi growth-3 | NIH3T3 tox | 3T3 cytotox 2
CC(C)CC#Cc1ccc2c(c1)O[C@@H](CN(C)CC1CCOCC1)[C@@H](C)CN([C@H](C)CO)S2(=O)=O | · | 118 | – | – | 108 | – | – | 104
CC1(C)Cc2c(c(N3CCOCC3)nc3sc4c(SCc5nc6ccccc6[nH]5)ncnc4c23)CO1 | – | · | · | · | · | · | · | ·
Cc1ccc(OCC(=O)Nc2ccccc2C#N)cc1C | – | · | · | · | · | · | · | ·
O=S(=O)(c1ccccc1F)N1CC[C@@H]2[C@@H](CO)Nc3ccc(-c4ccccc4F)cc3[C@@H]21 | · | – | – | – | · | · | · | ·
Cc1ccc(S(=O)(=O)N2CC[C@@H]3[C@H](CO)Nc4ccc(Br)cc4[C@@H]32)cc1 | · | ? | – | – | 108.8 | – | – | 33.3
O=C(Cn1cnc2sc3c(c2c1=O)CCCC3)Nc1ccccc1Br | – | · | · | · | · | · | · | ·
C[C@@H]1CN([C@@H](C)CO)S(=O)(=O)c2ccc(C#CC3CC3)cc2O[C@@H]1CN(C)C(=O)C1CCC1 | · | – | – | – | · | · | · | ·
COc1cccc(C(=O)Nc2ccc3c(c2)OC[C@@H](C)N(CCc2ccccc2)C[C@H](C)[C@H](OC)CN(C)C3=O)c1 | – | – | – | – | · | · | · | ·
C[C@@H]1CN([C@H](C)CO)C(=O)c2cc(C#CC3CC3)cnc2O[C@@H]1CN(C)C(=O)Nc1ccccc1 | – | 107.2 | – | – | – | – | – | –
O=C(CSc1nc2ccccc2s1)Nc1ccc(F)c(Cl)c1 | – | · | · | · | · | · | · | ·
Cn1cnc(S(=O)(=O)N2CCCCN3[C@H](C2)[C@@H](c2ccc(-c4ccccc4)cc2)[C@@H]3CO)c1 | · | 106 | – | – | 99 | – | – | –
COCCOC(=O)N1C(=O)[C@@]2(c3cc(C#CCC(C(=O)OC)C(=O)OC)ccc31)[C@H](C(=O)N1CCc3cc(OC)c(OC)cc3C1)[C@H]1C(=O)O[C@H](c3ccccc3)[C@H](c3ccccc3)N1[C@@H]2c1ccccc1OCCO | – | · | · | · | · | · | · | ·
O=C(NCc1n[nH]c(=O)c2ccccc12)c1cc2ccccc2oc1=O | – | · | · | · | · | · | · | ·
COc1ccc(NC(=O)N2CCCCN3[C@@H](CO)[C@H](c4ccc(C5=CCCCC5)cc4)[C@@H]3C2)cc1 | · | – | – | – | · | · | · | ·
CCOc1ccc(NC(=O)C(C)Sc2nnnn2-c2ccccc2)cc1 (stereo not drawn) | – | · | · | · | · | · | · | ·
COc1cccc(C#Cc2ccc3c(c2)O[C@H](CN(C)C(C)=O)[C@@H](C)CN([C@@H](C)CO)S3(=O)=O)c1 | – | ? | – | – | 102 | – | – | 49
Cc1ccc(NC(=O)c2ccc(OCC(=O)Nc3ccc(Oc4ccccc4)cc3)cc2)c(C)c1 | – | · | · | · | · | · | · | ·
O=C(C[C@H]1C[C@@H]2c3cc(NC(=O)c4cccnc4)ccc3O[C@@H]2[C@H](CO)O1)NCc1cccnc1 | – | 98 | – | – | – | – | – | –
Cc1ccc(S(=O)(=O)NCC(=O)Nc2ccccc2F)cc1 | – | · | · | · | · | · | · | ·
Cc1noc(C)c1S(=O)(=O)N(C)C[C@@H]1OCCCC[C@H](C)Oc2ccc(NC(=O)Nc3ccc(C(F)(F)F)cc3)cc2C(=O)N([C@H](C)CO)C[C@@H]1C | · | 103.6 | – | – | 104.5 | 113.3 | – | –
COC(=O)[C@H](Cc1ccc(N=[N+]=[N-])cc1)N1CC2=C[C@H]([C@@H](O)Cc3ccccc3)n3c(=O)n(C)c(=O)n3[C@@H]2[C@@H](C2CC2)O1 | – | · | · | · | · | · | · | ·
C[C@@H]1CN([C@H](C)CO)C(=O)c2cc(C#Cc3ccccc3F)cnc2O[C@@H]1CN(C)S(=O)(=O)c1ccccc1 | – | 116 | – | – | 98 | – | – | 68
O=C(NC[C@H]1[C@H](c2ccccc2)[C@H](CO)N1Cc1ccccn1)C1CCCC1 | · | 97.1 | – | – | – | – | – | –
C[C@@H]1CN([C@@H](C)CO)S(=O)(=O)c2ccc(Br)cc2O[C@@H]1CN(C)S(=O)(=O)c1ccccc1 | – | · | – | – | · | · | · | ·
CCC(SC1=NCCS1)C(=O)Nc1ccc(NC(C)=O)cc1 (stereo not drawn) | – | · | · | · | · | · | · | ·
SMILES | IDH1 mut inh | T cruzi growth-1 | KDM4C inh | Pf Dd2 inh | T cruzi growth-2 | T cruzi growth-3 | NIH3T3 tox | 3T3 cytotox 2
O=C(CCSc1nnnn1-c1ccccc1)Nc1ccc(Cl)cc1 | – | · | · | · | · | · | · | ·
CCn1c(SCC(=O)NC(C)(C)C)nnc1-c1cccc([N+](=O)[O-])c1 | – | · | · | · | · | · | · | ·
NC(=O)COc1ccc(C2NC(=S)NC(c3ccccc3)=C2C(=O)c2ccccc2)cc1 (stereo not drawn) | – | · | · | · | · | · | · | ·
O=C(C[C@@H]1CC[C@@H]2[C@H](COC[C@H](O)CN2Cc2ccc(Oc3ccccc3)cc2)O1)N1CCN(c2ccccc2)CC1 | · | 115 | – | – | – | – | – | 104
O=C(Cn1cnc2ccccc2c1=O)Nc1ccccc1Cl | – | · | · | · | · | · | · | ·
CCCC#Cc1ccc([C@@H]2[C@@H](CO)N3CCCCN(C(=O)c4ccc5c(c4)OCO5)C[C@@H]23)cc1 | · | 122 | – | – | 107 | – | 38 | 102
CC(=O)NC[C@@H]1[C@@H](c2ccc(-c3ccccc3)cc2)[C@H](CO)N1C(=O)C1CC1 | · | 99 | – | – | – | – | – | –
O=C(C[C@H]1CC[C@H]2[C@@H](COC[C@H](O)CN2Cc2ccc(Oc3ccccc3)cc2)O1)Nc1nccs1 | · | 190.7 | – | – | 102.9 | – | – | –
C[C@@H]1CCCCO[C@@H](CN(C)Cc2ccc(C(F)(F)F)cc2)[C@H](C)CN([C@H](C)CO)C(=O)c2cc(N(C)C)ccc2O1 | · | ? | – | – | 105 | – | – | 59
CO[C@@H](CN(C)S(=O)(=O)c1ccc(F)cc1)[C@H](C)CN([C@H](C)CO)S(=O)(=O)c1cccc(Cl)c1 | – | – | – | – | · | · | · | ·
O=C(CC1CC1)Nc1ccc2c(c1)[C@H]1C[C@@H](CC(=O)N3CCCCC3)O[C@@H](CO)[C@H]1O2 | – | – | – | – | · | · | · | ·
C[C@@H]1CCCCO[C@@H](CN(C)S(=O)(=O)c2ccccc2)[C@@H](C)CN([C@@H](C)CO)C(=O)c2cc(NC(=O)Nc3ccc(C(F)(F)F)cc3)ccc2O1 | · | 105 | – | – | 103 | 106 | 37 | 63
O=C(Nc1cc(F)ccc1F)N1CCCCN2[C@H](CO)[C@@H](c3ccc(-c4cncnc4)cc3)[C@@H]2C1 | · | 112 | – | – | – | – | – | –
C[C@H]1CCCCO[C@@H](CN(C)C(=O)Nc2ccc(C(F)(F)F)cc2)[C@@H](C)CN([C@@H](C)CO)C(=O)c2cc(NC(=O)C3CCCCC3)ccc2O1 | · | 96.5 | – | -82.9 | 103.5 | 104.9 | – | –
Cc1cc(C)cc(N(C(C)C(=O)O)S(C)(=O)=O)c1 (stereo not drawn) | – | · | · | · | · | · | · | ·
OC[C@@H]1[C@@H](c2ccc(C#CC3(O)CCCC3)cc2)[C@H]2CN(Cc3cccnc3)CCCCN12 | · | 118.8 | – | – | – | – | – | –
